Activity calls are given as the source filed them. No cut-off for these calls is given here.
How the values were obtained:
Mus musculus [1] = assay: Anticonvulsant activity in po dosed CF albino mouse assessed as protection against electroshock-induced seizure; format: functional
In short: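 Male CF mice were dosed orally, with the vehicle for po dosing being a 0.2% agar suspension. Protection against electroshock-induced seizures was examined at 500 mg/kg po. Activity is reported as ED50 in mg/kg po.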

Mus musculus [2] = assay: Antidepressant activity in CF albino mouse assessed as potentiation of dopa-induced response at 25 mg/kg, po relative to control; format: functional
In short: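 Male CF mice received 25 mg/kg orally in 0.2% agar suspension. The read-out was potentiation of the Dopa response. Results were graded on a plus-scale.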

Mus musculus [3] = assay: Central nervous system depressant activity in CF albino mouse assessed as induction of sedation at 500 mg/kg, po; format: functional, organism-based; parameters: dose 500 mg/kg
In short: (§1)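 Male CF mice got 500 mg/kg orally as a 0.2% agar suspension. Scoring was at peak drug effect on a 0-4+ scale. Scores were judged together from percentage inhibition of spontaneous motor activity, a ptotic index based on percentage eye closure, and the degree of sedation.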

Mus musculus [4] = assay: Central nervous system depressant activity in CF albino mouse assessed as inhibition of spontaneous motor activity at 500 mg/kg, po measured within 15 mins relative to control; format: functional; conditions: for inhibition in vivo at 500 mg/kg: 0.25 h; in short: as §1
Mus musculus [5] = assay: Toxicity in CF albino mouse assessed as tremor at 500 mg/kg, po; format: organism-based; parameters: dose 500 mg/kg, route oral; conditions: in vivo
Mus musculus [6] = assay: Toxicity in CF albino mouse assessed as mild convulsion at 500 mg/kg, po; format: organism-based; parameters: dose 500 mg/kg, route oral; conditions: in vivo
Mus musculus [7] = assay: Antidepressant activity in CF albino mouse assessed as inhibition of reserpine-induced hypothermia at 25 mg/kg, po relative to control; format: functional
In short: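 Oral dosing was 25 mg/kg in 0.2% agar suspension to male CF mice. Antagonism of reserpine-induced hypothermia was measured and graded on a plus-scale.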

Mus musculus [8] = assay: Central nervous system depressant activity in CF albino mouse assessed as eye closure rate at 500 mg/kg, po relative to control; format: functional; in short: as §1
Mus musculus [9] = assay: Central nervous system depressant activity in CF albino mouse assessed as induction of sedation without arousability at 500 mg/kg, po; format: functional, organism-based; parameters: dose 500 mg/kg; in short: as §1
Mus musculus [10] = assay: Central nervous system depressant activity in CF albino mouse assessed as induction of sedation at 25 mg/kg, po; format: functional, organism-based; parameters: dose 25 mg/kg
Mus musculus [11] = assay: Central nervous system depressant activity in po dosed CF albino mouse assessed as induction of sedation; format: functional, organism-based
Mus musculus [12] = assay: Central nervous system depressant activity in CF albino mouse assessed as induction of sedation with arousability at 500 mg/kg, po; format: functional, organism-based; parameters: dose 500 mg/kg; in short: as §1
Mus musculus [13] = assay: Toxicity in CF albino mouse at 500 mg/kg, po; format: organism-based; parameters: dose 500 mg/kg, route oral; conditions: in vivo

Row | SMILES | ED50 (Mus musculus [1]) | Activity (Mus musculus [2]) | Activity (Mus musculus [3]) | inhibition in vivo at 500 mg/kg (Mus musculus [4]) | Activity (Mus musculus [5]) | Activity (Mus musculus [6]) | inhibition in vivo at 25 mg/kg (Mus musculus [7]) | Activity (Mus musculus [8]) | inhibition (Mus musculus [4]) | Activity (Mus musculus [9]) | Activity (Mus musculus [10]) | Activity (Mus musculus [11]) | Activity (Mus musculus [12]) | inhibition (Mus musculus [7]) | Activity (Mus musculus [13])
1 | CCN(CC)CCN1N=C(c2ccccc2)C(C)C2=C1CC(C)(C)CC2=O.[O-][Cl+3]([O-])([O-])O (centres undefined) | 400 mg/kg | 26% | inactive | 1% | Toxic | Toxic | 0% | 25% |  |  |  |  |  |  | 
2 | CCOC(=O)NNC1=C(CC(=O)c2ccccc2)C(=O)CC(C)(C)C1 | inactive | 26% | inactive | 1% |  |  | 51% | 25% |  |  |  |  |  |  | 
3 | CC1(C)CC(=O)C(CC(=O)c2ccccc2)=C(NNC(=O)c2ccncc2)C1 | inactive | 51% | inactive | 1% |  |  | 51% | 25% |  |  |  |  |  |  | 
4 | CC1=NNC2=C(C1)C(=O)CC(C)(C)C2 | inactive | 51% |  |  |  |  | 0% |  | inactive |  |  |  |  |  | 
5 | CC1(C)CC(=O)c2cc(-c3ccccc3)nnc2C1 | 500 mg/kg | 26% | inactive | 1% | Toxic | Toxic | 26% | 25% |  |  |  |  |  |  | 
6 | CC1(C)CC(=O)C2=C(C1)NN=C(c1ccccc1)C2 | inactive | 26% |  |  |  |  | 26% |  | inactive |  |  |  |  |  | 
7 | CC1(C)CC(=O)C(CC(=O)c2ccccc2)=C(NNC(=N)N)C1 | inactive | 51% | inactive | 1% |  |  | 76% | 25% |  |  |  |  |  |  | 
8 | CC1(C)CC(=O)C2=C(C1)N(CCO)N=C(c1ccccc1)C2.Cc1ccc(S(=O)(=O)O)cc1 | inactive | 51% | inactive | 1% |  |  | 26% | 25% |  |  |  |  |  |  | 
9 | CCN(CC)CCN1N=C(c2ccc(F)cc2)CC2=C1CC(C)(C)CC2=O | 150 mg/kg | 51% |  | 51% | Toxic | Toxic | 26% | 75% |  | inactive | Active |  |  |  | 
10 | CCN(CC)CCN1N=C(c2cc(OC)c(OC)c(OC)c2)CC2=C1CC(C)(C)CC2=O.[O-][Cl+3]([O-])([O-])O | inactive | 26% |  |  |  |  | 51% |  | inactive |  |  |  |  |  | 
11 | CCN(CC)CCN1N=C(c2ccc(Br)cc2)CC2=C1CC(C)(C)CC2=O | 100 mg/kg | 26% | Active | 26% | Toxic | Toxic | 26% | 50% |  |  |  |  |  |  | 
12 | CC1(C)CC(=O)C(CC(=O)c2ccccc2)=C(NNc2ccncc2)C1 | inactive | 51% | inactive | 1% |  |  | 76% | 25% |  |  |  |  |  |  | 
13 | CC1(C)CC(=O)C2=C(C1)N(c1ccccc1)N=C(c1ccccc1)C2 | inactive | 0% |  |  |  |  | 26% |  | inactive |  |  |  |  |  | 
14 | CN(C)CCN/N=C1/CC(C)(C)CC2=C1CC(c1ccccc1)=NN2CCN(C)C | inactive |  |  |  |  |  |  |  | inactive |  |  |  |  |  | 
15 | CN1N=C(c2ccccc2)CC2=C1CC(C)(C)CC2=O | inactive | 26% |  |  |  |  | 51% |  | inactive |  |  |  |  |  | 
16 | CN(C)CCN1N=C(c2ccccc2)CC2=C1CC(C)(C)CC2=O.[O-][Cl+3]([O-])([O-])O | 500 mg/kg | 51% |  | 51% | Toxic | Toxic | 26% | 75% |  | inactive |  | Dose-dependent effect |  |  | 
17 | CC1(C)CC(=O)C2=C(C1)N(C(N)=O)N=C(c1ccccc1)C2 | inactive | 51% |  |  |  |  | 26% |  | inactive |  |  |  |  |  | 
18 | CCN(CC)CCN1N=C(c2ccc(OC)cc2)CC2=C1CC(C)(C)CC2=O.[O-][Cl+3]([O-])([O-])O | 300 mg/kg | 26% | inactive | 1% |  |  | 0% | 25% |  |  |  |  |  |  | 
19 | CN(C)CCCN1N=C(c2ccccc2)CC2=C1CC(C)(C)CC2=O.O.[O-][Cl+3]([O-])([O-])O | 500 mg/kg | 51% | inactive | 1% |  |  | 26% | 25% |  |  |  |  |  |  | 
20 | CCN(CC)CCn1nc(C)c(=O)c2c1CC(C)(C)CC2=O | inactive | 26% |  |  |  |  | 51% |  | inactive |  |  |  |  |  | 
21 | CN(C)CCN1N=C(c2ccc(Br)cc2)CC2=C1CC(C)(C)CC2=O.[O-][Cl+3]([O-])([O-])O | 100 mg/kg | 51% |  | 51% |  |  |  | 75% |  |  |  |  | Active | inactive | 
22 | CC1(C)CC(=O)C2=C(C1)N(CCN1CCNCC1)N=C(c1ccc(Br)cc1)C2.Cl.O | inactive | 0% | Active | 26% |  |  | 26% | 50% |  |  |  |  |  |  | 
23 | CCN(CC)CCN1N=C(c2ccccc2)CC2=C1CC(C)(C)CC2=O.[O-][Cl+3]([O-])([O-])O | 225 mg/kg | 51% | Active | 26% | Toxic | Toxic | 26% | 50% |  |  |  |  |  |  | 
24 | CN(C)CCN1N=C(c2ccc(F)cc2)CC2=C1CC(C)(C)CC2=O.O.O=C(O)C(=O)O | inactive | 26% |  |  | Toxic | Toxic | 26% |  | inactive |  |  |  |  |  | 
25 | CCN(CC)CCN1N=C(c2ccccc2)CC2=C1CCCC2=O.[O-][Cl+3]([O-])([O-])O | 200 mg/kg | 51% |  |  |  |  | 26% |  | inactive |  |  |  |  |  | Toxic
26 | CC1(C)CC(=O)C2=C(C1)N(CCN1CCNCC1)N=C(c1ccc(F)cc1)C2.Cc1ccc(S(=O)(=O)O)cc1.O | inactive | 51% |  |  |  |  | 26% |  | inactive |  |  |  |  |  | 
